Assay results taken from ChEMBL document CHEMBL1122270, “N-(4-substituted-thiazolyl)oxamic acid derivatives, a new series of potent, orally active antiallergy agents” (1983).

How the values were obtained:
Type in all cases: functional
Rattus norvegicus [1] = experiment: Antiallergic activity by rat passive cutaneous anaphylaxis (PCA) assay when administered per orally;value ranges between (1.4-4.6.); conditions: po
Outline: (§1)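 Rats were passively sensitized intradermally with diluted reaginic anti-ovalbumin serum 24 h before challenge. Compound was suspended in 1% acacia and dosed by oral feeding needle at 1 mL/kg. After 20-30 min, rats were challenged with 0.02 mg ovalbumin in 0.5 mL 2% Evans Blue. Blued areas were measured 30 min after challenge. Six rats per dose; ED50 is 50% area reduction from control, with 95% confidence limits.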

Rattus norvegicus [2] = experiment: Antiallergic activity by rat passive cutaneous anaphylaxis (PCA) assay when administered iv;value ranges between (0.07-1.70).
Outline: (§2)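 Male rats sensitized by id injection of diluted rat anti-ovalbumin reaginic serum (0.1 mL each side of shaved back). 24 h later, compound in saline was mixed with 5 mg ovalbumin in 0.5 mL 2% Evans Blue and given iv at 1 mL/kg. Blued-spot diameters were read 30 min later. Six rats per group; ED50 is 50% area reduction versus control, with 95% confidence limits.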

Rattus norvegicus [3] = experiment: Antiallergic activity by rat passive cutaneous anaphylaxis (PCA) assay when administered per orally;value ranges between( 0.4-3.0.); conditions: po; outline: as §1
Rattus norvegicus [4] = experiment: Antiallergic activity by rat passive cutaneous anaphylaxis (PCA) assay when administered per orally; conditions: po; outline: as §1
Rattus norvegicus [5] = experiment: Antiallergic activity by rat passive cutaneous anaphylaxis (PCA) assay when administered per orally;value ranges between (0.4-0.8.); conditions: po; outline: as §1
Rattus norvegicus [6] = experiment: Antiallergic activity by rat passive cutaneous anaphylaxis (PCA) assay when administered per orally.;value ranges between (1.3-3.2); conditions: po; outline: as §1
Rattus norvegicus [7] = experiment: Antiallergic activity by rat passive cutaneous anaphylaxis (PCA) assay when administered per orally;value ranges between (0.64-6.67).; conditions: po; outline: as §1
Rattus norvegicus [8] = experiment: antiallergic activity by rat passive cutaneous anaphylaxis (PCA) assay when administered iv; outline: as §2
Rattus norvegicus [9] = experiment: Antiallergic activity by rat passive cutaneous anaphylaxis (PCA) assay when administered per orally;value ranges between (0.15-0.94.); conditions: po; outline: as §1
Rattus norvegicus [10] = experiment: Antiallergic activity by rat passive cutaneous anaphylaxis (PCA) assay when administered iv;value ranges between (0.07-0.4.); outline: as §2
Rattus norvegicus [11] = experiment: Antiallergic activity by rat passive cutaneous anaphylaxis (PCA) assay when administered iv;value ranges between (0.2-1.1).; outline: as §2
Rattus norvegicus [12] = experiment: Antiallergic activity by rat passive cutaneous anaphylaxis (PCA) assay when administered per orally;value ranges between (1.0-4.8).; conditions: po; outline: as §1
Rattus norvegicus [13] = experiment: Antiallergic activity by rat passive cutaneous anaphylaxis (PCA) assay when administered per orally;value ranges between (0.11-0.75.); conditions: po; outline: as §1
Rattus norvegicus [14] = experiment: Antiallergic activity by rat passive cutaneous anaphylaxis (PCA) assay when administered iv;value ranges between 0.23-2.24; outline: as §2
Rattus norvegicus [15] = experiment: Antiallergic activity by rat passive cutaneous anaphylaxis (PCA) assay when administered perorally; value ranges between (1.3-3.3); conditions: po; outline: as §1
Rattus norvegicus [16] = experiment: Antiallergic activity by rat passive cutaneous anaphylaxis (PCA) assay when administered per orally;value ranges between (0.5-3.27); conditions: po; outline: as §1
Rattus norvegicus [17] = experiment: Antiallergic activity by rat passive cutaneous anaphylaxis (PCA) assay when administered perorally; value ranges between (0.4-2.3.); conditions: po; outline: as §1
Rattus norvegicus [18] = experiment: Antiallergic activity by rat passive cutaneous anaphylaxis (PCA) assay when administered iv.;value ranges between (0.04-0.3); outline: as §2
Rattus norvegicus [19] = experiment: Antiallergic activity by rat passive cutaneous anaphylaxis (PCA) assay when administered iv;value ranges between (0.56-2.74); outline: as §2

`NCCO.O=C(O)C(=O)Nc1nc(-c2ccc([N+](=O)[O-])cc2)cs1` showed an ED50 (Rattus norvegicus [1]) of 2.5 mg/kg.
In the case of `CN(C)c1cccc(-c2csc(NC(=O)C(=O)O)n2)c1.NCCO`, the ED50 (Rattus norvegicus [2]) is reported as 0.35 mg/kg and the ED50 (Rattus norvegicus [3]) is reported as 1.7 mg/kg.
`NCCO.O=C(O)C(=O)Nc1nc(-c2ccncc2)cs1` was tested, and the ED50 (Rattus norvegicus [4]) was greater than 3 mg/kg.
Compound `CCOC(=O)C(=O)Nc1nc(-c2ccc(OC)c(OC)c2)cs1` has an ED50 (Rattus norvegicus [4]) of roughly 3 mg/kg.
Compound `CC(=O)Nc1ccc(-c2csc(NC(=O)C(N)=O)n2)cc1` has an ED50 (Rattus norvegicus [4]) greater than 10 mg/kg.
With `CCOc1ccc(-c2csc(NC(=O)C(=O)O)n2)cc1.NCCO` the ED50 (Rattus norvegicus [5]) was 0.54 mg/kg.
In the case of `CCOC(=O)C(=O)Nc1nc(-c2ccc(OCC)cc2)cs1`, the ED50 (Rattus norvegicus [6]) is reported as 2.1 mg/kg.
Work on `NCCO.O=C(O)C(=O)Nc1nc(-c2cccnc2)cs1` yielded an ED50 (Rattus norvegicus [4]) greater than 10 mg/kg.
`Cc1cc(-c2csc(NC(=O)C(=O)O)n2)ccc1O.NCCO` showed an ED50 (Rattus norvegicus [4]) of roughly 1 mg/kg.
`CCOC(=O)C(=O)Nc1nc(-c2ccc(OC)cc2O)cs1` gave an ED50 (Rattus norvegicus [4]) of roughly 1 mg/kg.
In the case of `COc1cc(-c2csc(NC(=O)C(=O)O)n2)ccc1O.NCCO`, the ED50 (Rattus norvegicus [7]) is reported as 2.1 mg/kg and the ED50 (Rattus norvegicus [8]) is reported as less than 0.1 mg/kg.
Compound `NCCO.O=C(O)C(=O)Nc1nc(-c2ccc(O)c(O)c2)cs1` has an ED50 (Rattus norvegicus [4]) of 0.1 mg/kg and an ED50 (Rattus norvegicus [8]) of 0.08 mg/kg.
Work on `COc1cc(OC)cc(-c2csc(NC(=O)C(=O)O)n2)c1` yielded an ED50 (Rattus norvegicus [4]) of roughly 1 mg/kg and an ED50 (Rattus norvegicus [8]) of roughly 0.1 mg/kg.
`CCOC(=O)C(=O)Nc1nc(-c2cc(OC)ccc2OC)cs1` gave an ED50 (Rattus norvegicus [4]) greater than 10 mg/kg.
`CCOC(=O)C(=O)Nc1nc(-c2cc(OC)cc(OC)c2)cs1` showed an ED50 (Rattus norvegicus [4]) of roughly 10 mg/kg.
`CC(=O)N1c2ccccc2Sc2ccc(-c3csc(NC(=O)C(=O)O)n3)cc21.NCCO` gave an ED50 (Rattus norvegicus [4]) of roughly 10 mg/kg.
With `CCCCOC(=O)C(=O)Nc1nc(-c2ccc(C(=O)OCC)cc2)cs1` the ED50 (Rattus norvegicus [4]) was greater than 10 mg/kg.
`CCOC(=O)C(=O)Nc1nc(-c2ccc(O)c(O)c2)cs1` showed an ED50 (Rattus norvegicus [4]) of 1.4 mg/kg.
`CCOC(=O)C(=O)Nc1nc(-c2ccc3c(c2)OCC(CN2CCCCC2)O3)cs1` (configuration not stated) was tested, and the ED50 (Rattus norvegicus [4]) was greater than 10 mg/kg.
`CCOC(=O)C(=O)Nc1nc(-c2ccc3c(c2)OCCO3)cs1` gave an ED50 (Rattus norvegicus [4]) greater than 10 mg/kg.
Work on `CCCC(=O)Nc1ccc(-c2csc(NC(=O)C(=O)OCC)n2)cc1` yielded an ED50 (Rattus norvegicus [4]) greater than 10 mg/kg and an ED50 (Rattus norvegicus [8]) of less than 0.3 mg/kg.
In the case of `CC(=O)Nc1ccc(-c2csc(NC(=O)C(=O)O)n2)cc1`, the ED50 (Rattus norvegicus [9]) is reported as 0.37 mg/kg and the ED50 (Rattus norvegicus [10]) is reported as 0.16 mg/kg.
Compound `CCOC(=O)C(=O)Nc1nc(-c2ccc3oc(C)c(C)c(=O)c3c2)cs1` has an ED50 (Rattus norvegicus [4]) greater than 3 mg/kg.
In the case of `COc1ccc(-c2csc(NC(=O)C(=O)O)n2)c(OC)c1`, the ED50 (Rattus norvegicus [4]) is reported as greater than 10 mg/kg and the ED50 (Rattus norvegicus [11]) is reported as 0.39 mg/kg.
`CCOC(=O)C(=O)Nc1nc(-c2ccc(C(=O)OCC)cc2)cs1` was tested, and the ED50 (Rattus norvegicus [4]) was greater than 10 mg/kg.
With `NCCO.O=C(O)C(=O)Nc1nc(-c2ccc(Sc3ccccc3)cc2)cs1` the ED50 (Rattus norvegicus [4]) was greater than 30 mg/kg.
`CCOC(=O)C(=O)Nc1nc(-c2cccc(O)c2)cs1` showed an ED50 (Rattus norvegicus [4]) greater than 10 mg/kg.
In the case of `CCOC(=O)C(=O)Nc1nc(-c2ccc(O)c(C)c2)cs1`, the ED50 (Rattus norvegicus [12]) is reported as 2.2 mg/kg.
`CCOC(=O)C(=O)Nc1nc(-c2ccc(NC(C)=O)cc2)cs1` was tested, and the ED50 (Rattus norvegicus [13]) was 0.29 mg/kg.
`CCOC(=O)C(=O)Nc1nc(-c2ccccc2C(=O)OC)cs1` gave an ED50 (Rattus norvegicus [4]) greater than 10 mg/kg.
For `CC(=O)c1cc(-c2csc(NC(=O)C(=O)O)n2)ccc1O.NCCO.NCCO`, the ED50 (Rattus norvegicus [4]) was roughly 1 mg/kg and the ED50 (Rattus norvegicus [14]) was 0.71 mg/kg.
`NC(=O)C(=O)Nc1ccc(-c2csc(NC(=O)C(N)=O)n2)cc1` was tested, and the ED50 (Rattus norvegicus [4]) was roughly 1 mg/kg.
`Cc1sc(NC(=O)C(=O)O)nc1-c1ccccc1.NCCO` gave an ED50 (Rattus norvegicus [15]) of 2.5 mg/kg.
`CCOC(=O)C(=O)Nc1nc(-c2ccc(NC(=O)C(F)(F)F)cc2)cs1` showed an ED50 (Rattus norvegicus [4]) of roughly 1 mg/kg.
In the case of `CCOC(=O)C(=O)Nc1nc(-c2ccc(N(C)C)cc2)cs1`, the ED50 (Rattus norvegicus [4]) is reported as roughly 1 mg/kg and the ED50 (Rattus norvegicus [8]) is reported as roughly 0.3 mg/kg.
For `COC(=O)C(=O)Nc1nc(-c2ccc(OC)c(OC)c2)cs1`, the ED50 (Rattus norvegicus [16]) was 1.2 mg/kg.
Compound `Cc1cc(O)ccc1-c1csc(NC(=O)C(=O)O)n1.NCCO` has an ED50 (Rattus norvegicus [4]) greater than 10 mg/kg and an ED50 (Rattus norvegicus [8]) of 1 mg/kg.
Work on `NCCO.O=C(O)C(=O)Nc1nc(-c2ccc(F)cc2)cs1` yielded an ED50 (Rattus norvegicus [17]) of 0.9 mg/kg and an ED50 (Rattus norvegicus [18]) of 0.11 mg/kg.
In the case of `NCCO.O=C(O)C(=O)Nc1nc(-c2ccc(Oc3ccccc3)cc2)cs1`, the ED50 (Rattus norvegicus [4]) is reported as greater than 10 mg/kg.
In the case of `O=C([O-])c1cc(=O)c2c(OCC(O)COc3cccc4oc(C(=O)[O-])cc(=O)c34)cccc2o1.[Na+].[Na+]` [CROMOLYN SODIUM], the ED50 (Rattus norvegicus [19]) is reported as 1.24 mg/kg.
`CCOC(=O)C(=O)Nc1nc(-c2ccc(OC)cc2)cs1` [TIOXAMAST] gave an ED50 (Rattus norvegicus [4]) of roughly 10 mg/kg.
